Assay results as given in ChEMBL document CHEMBL1287788, “2-aminohydroxamic acid derivatives as inhibitors of Bacillus cereus phosphatidylcholine preferred phospholipase C PC-PLC(Bc)” (Bioorg Med Chem, 2010).

Columns and labels:
[1] = Cytotoxicity against human A549 cells after 24 hrs by MTT assay; type: cell-based; conditions: read-out: LD50
[2] = Critical micelle concentration of the compound; type: physicochemical
Phospholipase C [3] = target: T1, Phospholipase C (Bacillus cereus, UniProt P09598); assay: Inhibition of Bacillus cereus phosphatidylcholine preferred phospholipase C after 100 seconds
T1 sequence (P09598 whole entry): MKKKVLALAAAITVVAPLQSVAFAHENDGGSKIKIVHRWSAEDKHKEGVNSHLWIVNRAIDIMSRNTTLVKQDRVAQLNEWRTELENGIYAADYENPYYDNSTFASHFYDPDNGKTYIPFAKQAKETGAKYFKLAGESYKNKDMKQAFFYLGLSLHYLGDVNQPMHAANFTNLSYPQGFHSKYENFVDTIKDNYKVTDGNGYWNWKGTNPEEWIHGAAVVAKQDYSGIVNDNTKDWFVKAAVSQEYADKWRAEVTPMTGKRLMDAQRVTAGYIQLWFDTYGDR
In short: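 Bacillus cereus PC-PLC activity measured by a coupled read-out: phosphorylcholine released by the enzyme is hydrolysed by alkaline phosphatase, and the freed phosphate ions are quantified. Substrate was 1,2-di-n-hexanoyl-sn-glycero-3-phosphocholine at 2 mM final, below its CMC of 11.1 mM. Compound CMC values were determined so the assay ran under non-micellar conditions.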

Phospholipase C [4] = target: T1, Phospholipase C; assay: Non-competitive inhibition of Bacillus cereus phosphatidylcholine preferred phospholipase C by Dixon plot analysis
[5] = target: T2, Phospholipase C (Bacillus cereus) (UniProt P09598); assay: Irreversible inhibition of Bacillus cereus phosphatidylcholine preferred phospholipase C assessed as residual activity after 10 mins
T2 sequence (whole entry): T1 sequence (P09598 whole entry)

Phospholipase C [6] = target: T1, Phospholipase C; assay: Mixed-type inhibition of Bacillus cereus phosphatidylcholine preferred phospholipase C by Dixon plot analysis
Phospholipase C [7] = target: T1, Phospholipase C; assay: Uncompetitive inhibition of Bacillus cereus phosphatidylcholine preferred phospholipase C by Dixon plot analysis

| SMILES | CC50 at 24 h [1] [µM] | CMC [2] [µM] | IC50 (Phospholipase C [3]) [µM] | Ki (Phospholipase C [4]) [µM] | Activity [5] [%] | Ki (Phospholipase C [6]) [µM] | Ki (Phospholipase C [7]) [µM] |
| --- | --- | --- | --- | --- | --- | --- | --- |
| CCCCCCCCCCC(NC(=O)OC(C)(C)C)C(=O)N(CC[N+](C)(C)C)OCc1ccccc1.[I-] (centres undefined) | 28.2 | > 500 | 5 |  |  |  |  |
| CCCCCCCCCCC(NC(=O)OC(C)(C)C)C(=O)N(CCCN(C)C)OCc1ccccc1 (centres undefined) | 6 | 10 | 8 | 2.5 |  |  |  |
| CCCCCCCCCCCCCCC(N)C(=O)N(CC[N+](C)(C)C)OCc1ccccc1.Cl.[Cl-] (centres undefined) | 75.3 | 90 | 4 |  |  |  |  |
| CCCCCCCCCCC(N)C(=O)N(CC[N+](C)(C)C)OCc1ccccc1.Cl.[Cl-] (centres undefined) | 76.1 | > 500 | 10 |  |  |  |  |
| CCCCCCC(N)C(=O)N(CC[N+](C)(C)C)OCc1ccccc1.Cl.[Cl-] (centres undefined) | > 100 | > 500 | > 500 |  |  |  |  |
| CCCCCCC(N)C(=O)N(O)CC[N+](C)(C)C.Cl.[Cl-] (centres undefined) | > 100 | > 500 | 500 |  |  |  |  |
| CCCCCCCCCCCCCCC(N)C(=O)N(O)CC[N+](C)(C)C.Cl.[Cl-] (centres undefined) | 100 | 120 | 2 |  |  |  |  |
| CCCCCCCCCCCCCCCCCCC(N)C(=O)N(CC[N+](C)(C)C)OCc1ccccc1.Cl.[Cl-] (centres undefined) | 29 | 10 | 4 |  |  |  |  |
| CCCCCCC(N)C(=O)N(O)CCC[N+](C)(C)C.Cl.[Cl-] (centres undefined) | > 100 | > 500 | > 500 |  |  |  |  |
| CCCCCCC(NC(=O)OC(C)(C)C)C(=O)N(CCCN(C)C)OCc1ccccc1 (centres undefined) | 21 | 75 | 77 |  |  |  |  |
| CCCCCCCCCCC(N)C(=O)N(CCCN(C)C)OCc1ccccc1.Cl.Cl (centres undefined) | 7 | 8 | 32 |  |  |  |  |
| CCCCCCC(NC(=O)OC(C)(C)C)C(=O)N(CC[N+](C)(C)C)OCc1ccccc1.[I-] (centres undefined) | > 100 | > 500 | 56 |  |  |  |  |
| CCCCCCCCCCCCCCC(NC(=O)OC(C)(C)C)C(=O)N(CC[N+](C)(C)C)OCc1ccccc1.[I-] (centres undefined) | 27.6 | > 500 |  |  | 100 |  |  |
| CCCCCCCCCCC(N)C(=O)N(CCC[N+](C)(C)C)OCc1ccccc1.Cl.[Cl-] (centres undefined) | 43.4 | 141 | 50 |  |  |  |  |
| CCCCCCC(N)C(=O)N(CCCN(C)C)OCc1ccccc1.Cl.Cl (centres undefined) | > 100 | 158 | > 500 |  |  |  |  |
| CCCCCCCCCCCCCCCCCCC(N)C(=O)N(O)CC[N+](C)(C)C.Cl.[Cl-] (centres undefined) | 52.7 | 50 | 4 |  |  |  |  |
| CCCCCCC(NC(=O)OC(C)(C)C)C(=O)N(CCC[N+](C)(C)C)OCc1ccccc1.[I-] (centres undefined) | > 100 | 221 | 78 |  |  |  |  |
| CCCCCCC(N)C(=O)N(CCC[N+](C)(C)C)OCc1ccccc1.Cl.[Cl-] (centres undefined) | > 100 | 210 | 100 |  |  |  |  |
| CCCCCCCCCCCCCCCCCCC(NC(=O)OC(C)(C)C)C(=O)N(CC[N+](C)(C)C)OCc1ccccc1.[I-] (centres undefined) | 25.1 | 75 |  |  |  |  |  |
| CCCCCCCCCCC(NC(=O)OC(C)(C)C)C(=O)N(CCC[N+](C)(C)C)OCc1ccccc1.[I-] (centres undefined) | 17 | 40 |  |  |  | 2.5 |  |
| CCCCCCCCCCC(N)C(=O)N(O)CC[N+](C)(C)C.Cl.[Cl-] (centres undefined) | > 100 | > 500 | 40 |  |  |  | 12 |
| CCCCCCCCCCC(N)C(=O)N(O)CCC[N+](C)(C)C.Cl.[Cl-] (centres undefined) | > 100 | 97 | 58 |  |  | 26 |  |
| CCCCCCC(N)C(=O)N(O)CCCN(C)C.Cl.Cl (centres undefined) | > 100 | > 500 | > 500 |  |  |  |  |
| CCCCCCCCCCC(N)C(=O)N(O)CCCN(C)C.Cl.Cl (centres undefined) | 40 | 79 | 100 |  |  |  |  |
